# Compounds with a hit are over-represented: about 6.9% of the library has one in this group of screens.
# Ecoli tolC: growth inhibitors of E. coli BW25113 tolC mutant; actives 2.2% (n = 65,000); AID 573; OD615; growth inhibition, % at 10 µM (by protocol);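 active = growth inhibition at or above a cutoff equal to the mean over every tested compound plus 3 SD, cut at about 60% in these data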;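 also: growth measured after 20 h incubation at 37 °C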
#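 Test system: tolC-deleted E. coli BW25113; medium: LB with kanamycin 50 µg/mL; compound: single-point testing at 10 µM; incubation: 20 h compound exposure of bacteria at 37 °C; signal: OD at 615 nm; evaluation: growth inhibition in percent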
# PostGolgi ctrl: inhibits growth of the yeast control strain; efflux-deficient yeast background strain, growth absorbance A615, 16 h; inhibition, % at 10 µM; actives 5% (n = 98,000); AID 738
# FAK inh: inhibitors of human focal adhesion kinase; Q05397; biochemical FAK kinase activity assay; inhibition, %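 (tested at 7 µM)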; actives 0.84% (n = 97,000); AID 727; in the data active = inhibition above about 19%
# Target sequence (Q05397 whole entry, looked up): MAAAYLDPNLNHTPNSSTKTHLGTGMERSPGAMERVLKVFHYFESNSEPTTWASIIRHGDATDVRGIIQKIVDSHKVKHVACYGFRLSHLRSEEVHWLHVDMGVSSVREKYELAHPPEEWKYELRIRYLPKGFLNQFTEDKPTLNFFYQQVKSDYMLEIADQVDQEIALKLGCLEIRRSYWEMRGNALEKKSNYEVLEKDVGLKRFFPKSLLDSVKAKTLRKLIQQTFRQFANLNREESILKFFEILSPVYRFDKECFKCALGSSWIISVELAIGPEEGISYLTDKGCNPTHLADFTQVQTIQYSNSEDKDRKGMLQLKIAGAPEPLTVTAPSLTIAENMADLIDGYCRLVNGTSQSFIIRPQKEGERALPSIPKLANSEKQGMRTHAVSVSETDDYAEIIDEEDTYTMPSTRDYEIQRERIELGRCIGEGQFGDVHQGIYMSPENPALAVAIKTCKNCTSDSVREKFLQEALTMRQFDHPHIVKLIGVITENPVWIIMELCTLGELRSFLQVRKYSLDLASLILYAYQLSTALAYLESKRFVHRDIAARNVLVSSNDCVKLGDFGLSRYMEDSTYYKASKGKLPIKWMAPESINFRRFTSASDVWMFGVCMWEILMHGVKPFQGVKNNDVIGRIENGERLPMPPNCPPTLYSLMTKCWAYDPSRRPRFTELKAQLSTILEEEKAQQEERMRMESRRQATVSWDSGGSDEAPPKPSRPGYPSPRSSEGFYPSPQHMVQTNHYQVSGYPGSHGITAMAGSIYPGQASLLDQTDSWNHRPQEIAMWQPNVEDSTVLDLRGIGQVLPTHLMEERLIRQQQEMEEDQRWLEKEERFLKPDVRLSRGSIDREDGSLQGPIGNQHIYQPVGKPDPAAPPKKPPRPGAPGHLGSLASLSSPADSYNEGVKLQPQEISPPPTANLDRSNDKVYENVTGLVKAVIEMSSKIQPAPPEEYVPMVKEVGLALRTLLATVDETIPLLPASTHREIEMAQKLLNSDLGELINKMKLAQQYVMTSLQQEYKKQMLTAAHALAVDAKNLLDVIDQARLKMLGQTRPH
# PTK2B oligo ant: antagonists of human Pyk2 oligomerization. Q293 cells, Pyk2 FERM NanoBiT luminescence; active compounds read low. z-score (the deposit names both 25 µM and 10 µM). actives 0.83% (n = 99,000). Q14289;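 active = Z-score of -3 or lower, scaled per plate to the spread of control and sample wells; inactive = z-score above -3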;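 also: negative z-score means lost luminescence so less FERM oligomerization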
# Candida biofilm: kills Candida albicans biofilms; C. albicans biofilm + clotrimazole, Alamar Blue; inhibition, % at 6 µM; actives 0.14% (n = 85,000); AID 834;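 active = inhibition above 20%; inactive = inhibition below 20%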;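 also: preformed 24 hr biofilms exposed to compound for 48 hr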
# PostGolgi yeast: growth inhibition of a yeast mutant, post-Golgi transport screen | actives 0.9% (n = 98,000) | inhibition, % at 10 µM | post-Golgi transport phenotypic cell assay | AID 739;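 also: yeast cells grown in 1536-well plates; yeast grown about 18 h at 30C before absorbance read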
# Hits are given with their value; n = inactive; x = no result shown. Rule as the data show it, unless noted: active = inhibition above about 30%; inactive = the rest.
SMILES,Ecoli tolC,PostGolgi ctrl,FAK inh,PTK2B oligo ant,Candida biofilm,PostGolgi yeast
COc1ccccc1NS(=O)(=O)c1cccc(C(=O)OCC(=O)Nc2cc(C)on2)c1,x,n,n,n,n,n
CCc1nnc(NC(=O)c2ccc(S(=O)(=O)N3CCCc4ccccc43)cc2)o1,x,n,n,n,n,n
CCOc1cc(NS(=O)(=O)c2ccc(Cl)cc2)c(OCC)cc1NC(=O)CC(C)C,x,n,n,n,n,n
COC(=O)c1ccccc1NC(=O)CSc1nccn1C,n,n,n,n,n,n
O=C(OCc1nnc(-c2ccccc2)o1)c1cn(-c2ccccc2)nc1-c1ccccc1,n,n,n,n,n,n
CCC1=NN(C(=O)c2ccc(C)cc2)C(O)(c2ccc(Br)cc2)C1 (stereo unspecified),x,x,x,n,x,x
CC1(C)CC(=O)C(C2(O)C(=O)N(Cc3ccccc3)c3ccccc32)CO1 (stereo unspecified),n,n,n,n,n,n
CCn1c(SCC(=O)OC)nnc1C1CCCCC1,x,n,n,n,n,n
c1ccc(CCNc2ncnc3scc(C4COc5ccccc5O4)c23)cc1 (stereo unspecified),x,43,n,n,n,n
CCc1nc(SCC(=O)N2CC(=O)Nc3ccccc32)c2c(C)c(C)sc2n1,x,n,n,n,x,n
Cc1ccc(Cn2ncn3c(cc4ccccc43)c2=O)cc1,65,35,n,n,x,n
CCOCC(O)CS(=O)(=O)c1ccccn1 (stereo unspecified),n,35,n,n,n,n
O=C(CCn1nc(-c2ccc(Cl)cc2)ccc1=O)NCc1cccnc1,x,n,n,n,x,n
Cc1nn(Cc2c(F)c(F)c(F)c(F)c2F)c(C)c1NC(=O)c1ccc(COc2ccccc2Cl)cc1,x,n,n,n,x,n
COc1cccc(-c2cc(C(=O)N3CCN(C(c4ccccc4)c4ccccc4)CC3)no2)c1,n,n,n,n,n,38
CCOc1ccc(-c2[nH]ncc2Oc2ccccc2OC)c(O)c1,94,n,n,-3,n,n
Cc1ccc2c(c1)c1c3n2CC(=C2C(=O)OC(C)(C)OC2=O)NC3CCC1 (stereo unspecified),n,51,n,n,n,n
COc1ccc(Cl)cc1N1CCN(CCNC(=O)Nc2ccccc2C)CC1,63,n,n,n,n,n
Cc1cc(C)c2cc3c(N)c(C(=O)N4CCc5ccccc5C4)sc3nc2c1,x,n,n,n,x,n
O=C(Nc1ccc2c(c1)OCCO2)C1CCCN(S(=O)(=O)Cc2ccccc2)C1 (stereo unspecified),n,n,n,n,n,n
OC1(c2cccc(C(F)(F)F)c2)CCN(c2ncnc3c2[nH]c2ccc(F)cc23)CC1,100.0,32.8,n,n,n,n
CCN1CCN(C(=S)c2ccc(Br)cc2)CC1,x,n,n,n,x,n
CC1(C)CC(=O)C2=C(C1)OC(N)=C(C#N)[C@@]21C(=O)N(CC(N)=O)c2ccccc21,n,n,n,n,x,n
COc1ccc(OCCSc2nnc3sc4ccccc4n23)cc1,n,n,n,n,n,38
CCC(=O)c1ccc(OCc2ccc(C(=O)OC)o2)c(OC)c1,n,n,x,n,n,n
SMILES,Ecoli tolC,PostGolgi ctrl,FAK inh,PTK2B oligo ant,Candida biofilm,PostGolgi yeast
NS(=O)(=O)c1ccc(N2N=C(c3ccc(Br)cc3)CC2c2ccc(F)cc2)cc1 (stereo unspecified),x,86,n,n,x,n
Brc1cc(Br)c2ncnc(N3CCCCC3)c2c1,100,n,n,n,n,n
COc1cc(-c2nnc(SCC#CCO)o2)cc(OC)c1OC,n,n,n,n,n,n
COc1cc(/C=N/N=C(/N)c2nonc2N)cc(Br)c1OCc1cccc(C)c1,x,33,n,n,n,n
Cc1cc(C)nc(SCC(=O)N2CCOCC2)n1,n,n,n,n,n,n
Cc1ccc(C(=O)Nc2ccccc2C(=O)NCc2ccco2)cc1S(=O)(=O)N1CCCCC1,n,97,n,n,n,n
COc1ccc(C)cc1NC(=O)COC(=O)c1c(C)noc1C,x,n,n,n,n,n
O=C1c2ccccc2NC(c2ccc(Cl)cc2Cl)N1Cc1ccccc1 (stereo unspecified),x,36,n,n,n,n
CC1(C)N=C(SCC(=O)Nc2ccc(Cl)cc2)C(c2ccc(Cl)cc2)=N1,x,n,n,n,n,n
Cc1nc2c(C(=O)NCc3ccc4c(c3)OCO4)cnn2c(C)c1Cc1ccc(F)cc1Cl,x,42,n,n,n,n
Cc1cccc(-n2nc([N+](=O)[O-])c(=NCc3cccnc3)n2O)c1,x,n,n,n,x,n
Clc1ccccc1-c1nnc(-c2ccccc2Cl)o1,x,x,n,n,n,x
CC1(C)C(=O)Nc2ccccc2N1C(=O)COc1ccc(S(=O)(=O)N2CCOCC2)cc1Cl,n,n,n,n,n,n
O=c1[nH]c(=O)n(Cc2ccco2)c2c1C(C(F)(F)F)(C(F)(F)F)N=C(CCc1ccccc1)N2,x,n,n,-4,n,n
N#Cc1c2n(c3c(=O)n(Cc4ccc(Cl)cc4)cnc13)CCCCC2,n,58,n,-3.2,n,n
Cc1cc2cc(CNC(=O)c3cccs3)ccc2n1C,n,x,x,x,n,x
Cc1ccc(S(=O)(=O)N2CCN(c3nc4ccccc4nc3-n3nc(C)cc3C)CC2)cc1,n,n,n,n,n,n
O=C(Nc1ccccc1)/C(=C/c1ccccc1)c1ccccc1,x,40,n,n,x,n
Cc1oc(-c2cccs2)[n+]([O-])c1C,n,n,n,n,n,n
CCOC(=O)C1CN(S(=O)(=O)c2ccc(C)cc2)C1,x,n,n,n,x,n
Cc1cccc(C)c1-n1nnnc1C1(Nc2ccccc2)CCCCC1,x,44,n,n,x,n
CC1CCN(c2nc3c(c(=O)[nH]c(=O)n3C)n2Cc2ccccc2)CC1,n,n,n,x,n,n
O=C(NC1CCN(Cc2ccccc2)CC1)C1COc2ccccc2O1 (stereo unspecified),n,n,n,n,n,69.8
CN(C)c1ncc(S(=O)(=O)c2ccc(Cl)cc2)c(-c2ccc(Cl)cc2Cl)n1,x,49,n,n,x,n
O=C(CS(=O)(=O)c1c[nH]c2ccccc12)Nc1ccc2c(c1)OCCO2,n,n,n,n,n,n
SMILES,Ecoli tolC,PostGolgi ctrl,FAK inh,PTK2B oligo ant,Candida biofilm,PostGolgi yeast
CC(C)(C)C1CCc2c(C(=O)N/N=C/c3cccs3)csc2C1 (stereo unspecified),x,n,n,n,x,n
Fc1ccc2[nH]c3c(N4CCN(c5ccccc5)CC4)ncnc3c2c1,n,79.5,x,-3.37,n,76.3
COc1cccc(-c2nc(CS(=O)(=O)CC(=O)N3CCN(C4CCCCC4)CC3)c(C)o2)c1,n,n,x,x,n,n
Cc1ccccc1Cn1nc(C)c(NC(=O)c2noc3c2CC(C(C)(C)C)CC3)c1C (stereo unspecified),74,n,n,n,n,n
Cc1cc(C(=O)OCc2nnc(-c3ccccc3)o2)c(C)n1-c1ccccc1,63,n,x,n,n,n
COc1cc(C2SCC(=O)N2c2nnc(C34CC5CC(CC(C5)C3)C4)s2)cc(OC)c1OC (stereo unspecified),x,n,n,n,x,n
